Data: ChEMBL document CHEMBL1149678, “Synthesis and structure-activity relationship of RXR antagonists based on the diazepinylbenzoic acid structure” (Bioorg Med Chem Lett, 2007)

Tested on: not listed separately
Assay: Terminal elimination half life in rat at 1 mg/kg, iv
Format: ADME, organism-based
Set-up: dose 1 mg/kg, route intravenous
Settings: in vivo
In short: (§1)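 Rats given the compound as a 1 mg/kg intravenous bolus or 3 mg/kg perorally as a suspension. Blood was sampled at various time points up to 24 h, and parent compound levels were measured by LC/MS. Clearance, terminal half-life and steady-state volume of distribution come from the iv profile, Cmax and tmax from the po profile, and bioavailability from comparing iv and po dosing.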

| SMILES | half-life [h] |
| --- | --- |
| CCCN1c2ccc(NS(=O)(=O)c3cccc(C(F)(F)F)c3)cc2N=C(c2ccc(C(=O)O)cc2)c2cc3c(cc21)C(C)(C)CCC3(C)C | 1.8 |
| CCN1c2ccc(NS(=O)(=O)c3cccc(C(F)(F)F)c3)cc2N=C(c2ccc(C(=O)O)cc2)c2cc3c(cc21)C(C)(C)CCC3(C)C | 2.1 |

Target: T1, Retinoic acid receptor RXR-alpha (Homo sapiens, UniProt P19793)
T1 sequence (P19793 whole entry): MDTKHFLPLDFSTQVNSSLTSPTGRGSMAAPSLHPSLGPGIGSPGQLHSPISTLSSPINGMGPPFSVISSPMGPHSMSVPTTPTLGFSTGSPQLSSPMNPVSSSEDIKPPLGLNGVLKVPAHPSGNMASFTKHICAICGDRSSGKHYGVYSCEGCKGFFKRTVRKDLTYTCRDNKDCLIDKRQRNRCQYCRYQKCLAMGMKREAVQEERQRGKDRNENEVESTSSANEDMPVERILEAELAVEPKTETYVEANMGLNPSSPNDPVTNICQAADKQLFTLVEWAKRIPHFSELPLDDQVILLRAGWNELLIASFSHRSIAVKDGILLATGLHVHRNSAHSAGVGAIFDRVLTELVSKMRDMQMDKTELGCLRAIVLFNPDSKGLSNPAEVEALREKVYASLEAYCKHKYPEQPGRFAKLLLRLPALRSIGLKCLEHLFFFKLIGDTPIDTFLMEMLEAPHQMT
Assay: Antagonist activity at human RXRalpha expressed in […] cells assessed as inhibition of LG-100268-induced transactivation
Format: functional, cell-based, HEK293
Settings: not given

| SMILES | IC50 [nM] |
| --- | --- |
| CN1c2ccc(NS(=O)(=O)c3ccc(F)cc3)cc2N=C(c2ccc(C(=O)O)cc2)c2cc3c(cc21)C(C)(C)CCC3(C)C | 1700 |
| CN1c2ccc(NC(=O)NCc3ccccc3)cc2N=C(c2ccc(C(=O)O)cc2)c2cc3c(cc21)C(C)(C)CCC3(C)C | 2500 |
| CCNC(=O)Nc1ccc2c(c1)N=C(c1ccc(C(=O)O)cc1)c1cc3c(cc1N2C)C(C)(C)CCC3(C)C | 7400 |
| CCCCNC(=O)Nc1ccc2c(c1)N=C(c1ccc(C(=O)O)cc1)c1cc3c(cc1N2C)C(C)(C)CCC3(C)C | 3400 |
| CNc1ccc2c(c1)N=C(c1ccc(C(=O)O)cc1)c1cc3c(cc1N2C)C(C)(C)CCC3(C)C | > 100000 |
| CN1c2ccc(NC(=O)c3ccccc3)cc2N=C(c2ccc(C(=O)O)cc2)c2cc3c(cc21)C(C)(C)CCC3(C)C | 2000 |
| CCCCS(=O)(=O)Nc1ccc2c(c1)N=C(c1ccc(C(=O)O)cc1)c1cc3c(cc1N2CCC)C(C)(C)CCC3(C)C | 850 |
| CN1c2ccc(NS(=O)(=O)/C=C/c3ccccc3)cc2N=C(c2ccc(C(=O)O)cc2)c2cc3c(cc21)C(C)(C)CCC3(C)C | 2900 |
| CN1c2ccc(NC(=O)c3cccc(C(F)(F)F)c3)cc2N=C(c2ccc(C(=O)O)cc2)c2cc3c(cc21)C(C)(C)CCC3(C)C | 4100 |
| CC(C)C(=O)Nc1ccc2c(c1)N=C(c1ccc(C(=O)O)cc1)c1cc3c(cc1N2C)C(C)(C)CCC3(C)C | 5600 |
| CN1c2ccc(NS(C)(=O)=O)cc2N=C(c2ccc(C(=O)O)cc2)c2cc3c(cc21)C(C)(C)CCC3(C)C | 4400 |
| CCCN1c2ccc(NS(=O)(=O)CCC)cc2N=C(c2ccc(C(=O)O)cc2)c2cc3c(cc21)C(C)(C)CCC3(C)C | 840 |
| CN1c2ccc(NS(=O)(=O)c3ccccc3F)cc2N=C(c2ccc(C(=O)O)cc2)c2cc3c(cc21)C(C)(C)CCC3(C)C | 4400 |
| CCCN1c2ccc(NC(=O)Cc3ccc(F)cc3)cc2N=C(c2ccc(C(=O)O)cc2)c2cc3c(cc21)C(C)(C)CCC3(C)C | 3900 |
| CCN1c2ccc(NC(=O)Cc3ccc(F)cc3)cc2N=C(c2ccc(C(=O)O)cc2)c2cc3c(cc21)C(C)(C)CCC3(C)C | 1200 |
| CN1c2ccc(NS(=O)(=O)c3ccccc3C(F)(F)F)cc2N=C(c2ccc(C(=O)O)cc2)c2cc3c(cc21)C(C)(C)CCC3(C)C | 2600 |
| CCCN1c2ccc(NS(=O)(=O)c3cccc(C(F)(F)F)c3)cc2N=C(c2ccc(C(=O)O)cc2)c2cc3c(cc21)C(C)(C)CCC3(C)C | 190 |
| CCC(=O)Nc1ccc2c(c1)N=C(c1ccc(C(=O)O)cc1)c1cc3c(cc1N2C)C(C)(C)CCC3(C)C | 7100 |
| CCCCS(=O)(=O)Nc1ccc2c(c1)N=C(c1ccc(C(=O)O)cc1)c1cc3c(cc1N2C)C(C)(C)CCC3(C)C | 910 |
| CN1c2ccc(NCc3ccccc3)cc2N=C(c2ccc(C(=O)O)cc2)c2cc3c(cc21)C(C)(C)CCC3(C)C | > 100000 |
| CN1c2ccc(NC(=O)C3CCCCC3)cc2N=C(c2ccc(C(=O)O)cc2)c2cc3c(cc21)C(C)(C)CCC3(C)C | 4500 |
| CCCS(=O)(=O)Nc1ccc2c(c1)N=C(c1ccc(C(=O)O)cc1)c1cc3c(cc1N2CC)C(C)(C)CCC3(C)C | 570 |
| CCN1c2ccc(NS(=O)(=O)c3cccc(C(F)(F)F)c3)cc2N=C(c2ccc(C(=O)O)cc2)c2cc3c(cc21)C(C)(C)CCC3(C)C | 160 |

Tested on: not listed separately
Assay: Bioavailability in rat at 1 mg/kg, iv and 3 mg/kg, po
Format: ADME, organism-based
Settings: in vivo
In short: as §1

| SMILES | bioavailability [%] |
| --- | --- |
| CCCN1c2ccc(NS(=O)(=O)c3cccc(C(F)(F)F)c3)cc2N=C(c2ccc(C(=O)O)cc2)c2cc3c(cc21)C(C)(C)CCC3(C)C | 21 |
| CCN1c2ccc(NS(=O)(=O)c3cccc(C(F)(F)F)c3)cc2N=C(c2ccc(C(=O)O)cc2)c2cc3c(cc21)C(C)(C)CCC3(C)C | 36 |

Tested on: not listed separately
Assay: Tmax in rat at 3 mg/kg, po
Format: ADME, organism-based
Set-up: dose 3 mg/kg, route oral
Settings: in vivo
In short: as §1

| SMILES | Tmax [h] |
| --- | --- |
| CCCN1c2ccc(NS(=O)(=O)c3cccc(C(F)(F)F)c3)cc2N=C(c2ccc(C(=O)O)cc2)c2cc3c(cc21)C(C)(C)CCC3(C)C | 4 |
| CCN1c2ccc(NS(=O)(=O)c3cccc(C(F)(F)F)c3)cc2N=C(c2ccc(C(=O)O)cc2)c2cc3c(cc21)C(C)(C)CCC3(C)C | 4.7 |

Tested on: not listed separately
Assay: Cmax in rat at 3 mg/kg, po
Format: ADME, organism-based
Set-up: dose 3 mg/kg, route oral
Settings: in vivo
In short: as §1

| SMILES | Cmax [nM] |
| --- | --- |
| CCCN1c2ccc(NS(=O)(=O)c3cccc(C(F)(F)F)c3)cc2N=C(c2ccc(C(=O)O)cc2)c2cc3c(cc21)C(C)(C)CCC3(C)C | 519 |
| CCN1c2ccc(NS(=O)(=O)c3cccc(C(F)(F)F)c3)cc2N=C(c2ccc(C(=O)O)cc2)c2cc3c(cc21)C(C)(C)CCC3(C)C | 468 |

Tested on: not listed separately
Assay: Plasma clearance in rat at 1 mg/kg, iv
Format: ADME, organism-based
Set-up: dose 1 mg/kg, route intravenous
Settings: not given
In short: as §1

| SMILES | clearance [mL/min/kg] |
| --- | --- |
| CCCN1c2ccc(NS(=O)(=O)c3cccc(C(F)(F)F)c3)cc2N=C(c2ccc(C(=O)O)cc2)c2cc3c(cc21)C(C)(C)CCC3(C)C | 6.67 |
| CCN1c2ccc(NS(=O)(=O)c3cccc(C(F)(F)F)c3)cc2N=C(c2ccc(C(=O)O)cc2)c2cc3c(cc21)C(C)(C)CCC3(C)C | 8.33 |

Target: T1, Retinoic acid receptor RXR-alpha
Assay: Antagonist activity at human RXRalpha expressed in […] cells assessed as inhibition of 9-cis-retinoic acid-induced transactivation
Format: functional, cell-based, HEK293
Settings: not given

| SMILES | IC50 [nM] |
| --- | --- |
| CN1c2ccc(NS(=O)(=O)c3ccc(F)cc3)cc2N=C(c2ccc(C(=O)O)cc2)c2cc3c(cc21)C(C)(C)CCC3(C)C | 190 |
| CN1c2ccc(NC(=O)NCc3ccccc3)cc2N=C(c2ccc(C(=O)O)cc2)c2cc3c(cc21)C(C)(C)CCC3(C)C | 2800 |
| CCNC(=O)Nc1ccc2c(c1)N=C(c1ccc(C(=O)O)cc1)c1cc3c(cc1N2C)C(C)(C)CCC3(C)C | 7300 |
| CCCCNC(=O)Nc1ccc2c(c1)N=C(c1ccc(C(=O)O)cc1)c1cc3c(cc1N2C)C(C)(C)CCC3(C)C | 3300 |
| CNc1ccc2c(c1)N=C(c1ccc(C(=O)O)cc1)c1cc3c(cc1N2C)C(C)(C)CCC3(C)C | > 10000 |
| CN1c2ccc(NC(=O)c3ccccc3)cc2N=C(c2ccc(C(=O)O)cc2)c2cc3c(cc21)C(C)(C)CCC3(C)C | 900 |
| CCCCS(=O)(=O)Nc1ccc2c(c1)N=C(c1ccc(C(=O)O)cc1)c1cc3c(cc1N2CCC)C(C)(C)CCC3(C)C | 140 |
| CN1c2ccc(NS(=O)(=O)/C=C/c3ccccc3)cc2N=C(c2ccc(C(=O)O)cc2)c2cc3c(cc21)C(C)(C)CCC3(C)C | 400 |
| CN1c2ccc(NC(=O)c3cccc(C(F)(F)F)c3)cc2N=C(c2ccc(C(=O)O)cc2)c2cc3c(cc21)C(C)(C)CCC3(C)C | 4200 |
| CC(C)C(=O)Nc1ccc2c(c1)N=C(c1ccc(C(=O)O)cc1)c1cc3c(cc1N2C)C(C)(C)CCC3(C)C | 1900 |
| CN1c2ccc(NS(C)(=O)=O)cc2N=C(c2ccc(C(=O)O)cc2)c2cc3c(cc21)C(C)(C)CCC3(C)C | 2400 |
| CCCN1c2ccc(NS(=O)(=O)CCC)cc2N=C(c2ccc(C(=O)O)cc2)c2cc3c(cc21)C(C)(C)CCC3(C)C | 550 |
| CN1c2ccc(NS(=O)(=O)c3ccccc3F)cc2N=C(c2ccc(C(=O)O)cc2)c2cc3c(cc21)C(C)(C)CCC3(C)C | 2300 |
| CCCN1c2ccc(NC(=O)Cc3ccc(F)cc3)cc2N=C(c2ccc(C(=O)O)cc2)c2cc3c(cc21)C(C)(C)CCC3(C)C | 3100 |
| CCN1c2ccc(NC(=O)Cc3ccc(F)cc3)cc2N=C(c2ccc(C(=O)O)cc2)c2cc3c(cc21)C(C)(C)CCC3(C)C | 720 |
| CN1c2ccc(NS(=O)(=O)c3ccccc3C(F)(F)F)cc2N=C(c2ccc(C(=O)O)cc2)c2cc3c(cc21)C(C)(C)CCC3(C)C | 1400 |
| CCCN1c2ccc(NS(=O)(=O)c3cccc(C(F)(F)F)c3)cc2N=C(c2ccc(C(=O)O)cc2)c2cc3c(cc21)C(C)(C)CCC3(C)C | 76 |
| CCC(=O)Nc1ccc2c(c1)N=C(c1ccc(C(=O)O)cc1)c1cc3c(cc1N2C)C(C)(C)CCC3(C)C | 2200 |
| CCCCS(=O)(=O)Nc1ccc2c(c1)N=C(c1ccc(C(=O)O)cc1)c1cc3c(cc1N2C)C(C)(C)CCC3(C)C | 370 |
| CN1c2ccc(NCc3ccccc3)cc2N=C(c2ccc(C(=O)O)cc2)c2cc3c(cc21)C(C)(C)CCC3(C)C | > 10000 |
| CN1c2ccc(NC(=O)C3CCCCC3)cc2N=C(c2ccc(C(=O)O)cc2)c2cc3c(cc21)C(C)(C)CCC3(C)C | 1500 |
| CCCS(=O)(=O)Nc1ccc2c(c1)N=C(c1ccc(C(=O)O)cc1)c1cc3c(cc1N2CC)C(C)(C)CCC3(C)C | 340 |
| CCN1c2ccc(NS(=O)(=O)c3cccc(C(F)(F)F)c3)cc2N=C(c2ccc(C(=O)O)cc2)c2cc3c(cc21)C(C)(C)CCC3(C)C | 95 |

Tested on: not listed separately
Assay: Volume of distribution at steady state in rat at 1 mg/kg, iv
Format: ADME, organism-based
Set-up: dose 1 mg/kg, route intravenous
Settings: in vivo, read-out: Vdss
In short: as §1

| SMILES | Vd [L/kg] |
| --- | --- |
| CCCN1c2ccc(NS(=O)(=O)c3cccc(C(F)(F)F)c3)cc2N=C(c2ccc(C(=O)O)cc2)c2cc3c(cc21)C(C)(C)CCC3(C)C | 1.1 |
| CCN1c2ccc(NS(=O)(=O)c3cccc(C(F)(F)F)c3)cc2N=C(c2ccc(C(=O)O)cc2)c2cc3c(cc21)C(C)(C)CCC3(C)C | 1.2 |
